How the values were obtained:
P2Y purinoceptor 12 = P2Y purinoceptor 12 (Homo sapiens, UniProt Q9H244); experiment: Displacement of [33P]ADP from human recombinant P2Y12 receptor expressed in CHO cells; format: cell-based
In short: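 Washed membranes from CHO cells expressing synthetic human P2Y12, incubated 1 h at room temperature with 0.2 nM 33P-MeSADP in 50 mM Tris/100 mM NaCl/1 mM EDTA. Compound was tested as a 7-point 3-fold series in triplicate. Nonspecific binding was defined with 300 nM 2-MeSADP, followed by filtration.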

[1] = Antiplatelet aggregation activity against adenosine diphosphate-induced human platelet rich plasma assessed as inhibition of platelet aggregation by turbidimetric method; format: functional; conditions: Homo sapiens, Platelet, Plasma
In short: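 Human PRP, prepared by two-step centrifugation and adjusted to 330 000 platelets/μL with PPP. Compound was preincubated 5 min at 37 °C in 0.5% DMSO, then 20 μM ADP was added. OD626 was read kinetically for 15 min at 37 °C with mixing between reads.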

P2Y purinoceptor 12, sequence (Q9H244 whole entry): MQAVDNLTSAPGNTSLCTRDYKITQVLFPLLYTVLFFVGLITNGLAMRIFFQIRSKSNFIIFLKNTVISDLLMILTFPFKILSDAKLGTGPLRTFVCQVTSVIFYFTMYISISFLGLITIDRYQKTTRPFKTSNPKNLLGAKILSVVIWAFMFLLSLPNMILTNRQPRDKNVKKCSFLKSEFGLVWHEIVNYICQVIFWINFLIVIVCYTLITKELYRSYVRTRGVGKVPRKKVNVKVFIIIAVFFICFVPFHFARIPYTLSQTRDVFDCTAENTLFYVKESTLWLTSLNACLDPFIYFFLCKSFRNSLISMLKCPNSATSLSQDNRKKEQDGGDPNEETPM

| SMILES | Ki (P2Y purinoceptor 12) [µM] | IC50 [1] [µM] |
| --- | --- | --- |
| CCCCCOC(=O)N1CCN(C(=O)[C@H](CCC(=O)O)NC(=O)c2cc(NC(=O)CNC)cc(-c3ccccc3)n2)CC1 | 0.0057 | > 10 |
| CCOC(=O)N1CCN(C(=O)[C@H](CCC(=O)O)NC(=O)c2nccc(-c3ccccc3)n2)CC1 | 1.19 | 74 |
| CCCCCOC(=O)N1CCN(C(=O)[C@H](CCC(=O)O)NC(=O)c2cc(NC(=O)N3CCCCC3)cc(-c3ccccc3)n2)CC1 | 0.0058 | > 10 |
| CCNC(=O)N1CCN(C(=O)[C@H](CCC(=O)O)NC(=O)c2cccc(-c3ccccc3)n2)CC1 | 0.288 | 80 |
| Cc1cccc(N2CCN(C(=O)[C@H](CCC(=O)O)NC(=O)c3cccc(-c4ccccc4)c3)CC2)c1 | 1.31 | > 100 |
| CCCCCN1CCN(C(=O)[C@H](CCC(=O)O)NC(=O)c2cccc(-c3ccccc3)n2)CC1 | > 3.59 | > 100 |
| CCCCCOC(=O)N1CCN(C(=O)[C@H](CCC(=O)O)NC(=O)c2cc(NC(=O)C3CCOCC3)cc(-c3ccccc3)n2)CC1 | 0.0085 | > 10 |
| CCOC(=O)N1CCN(C(=O)[C@H](CCC(=O)O)NC(=O)c2cc(-c3ccccc3)nc(-c3ccccc3)c2)CC1 | 0.484 | > 50 |
| CCOC(=O)N1CCN(C(=O)CNC(=O)c2cccc(-c3ccccc3)n2)CC1 | 1.61 | > 100 |
| CCS(=O)(=O)N1CCN(C(=O)[C@H](CCC(=O)O)NC(=O)c2cccc(-c3ccccc3)n2)CC1 | > 3.59 | > 100 |
| CCCN(CCC)c1cc(C(=O)N[C@@H](CCC(=O)O)C(=O)N2CCN(C(=O)OCC)CC2)nc(-c2ccccc2)c1 | 0.045 | > 100 |
| O=C(O)CC[C@H](NC(=O)c1cccc(-c2ccccc2)n1)C(=O)N1CCN(C(=O)c2ccccc2)CC1 | 1.88 | > 100 |
| CCOC(=O)N1CCN(C(=O)[C@H](CCC(=O)O)NC(=O)c2cc(-c3ccccc3)nc(-c3ccccc3)n2)CC1 | 0.356 | > 100 |
| CCCCCOC(=O)N1CCN(C(=O)[C@H](CCC(=O)O)NC(=O)c2cc(CC3CCCCC3)cc(-c3ccccc3)n2)CC1 | 0.0086 | > 10 |
| CCCCCCNC(=O)N1CCN(C(=O)[C@H](CCC(=O)O)NC(=O)c2cccc(-c3ccccc3)n2)CC1 | 0.054 | > 100 |
| CCCS(=O)(=O)N1CCN(C(=O)[C@H](CCC(=O)O)NC(=O)c2cccc(-c3ccccc3)n2)CC1 | > 3.59 | > 100 |
| CCCCCOC(=O)N1CCN(C(=O)[C@H](CCC(=O)O)NC(=O)c2cc(CCCCCO)cc(-c3ccccc3)n2)CC1 | 0.0028 | > 10 |
| CC(C)C(=O)N1CCN(C(=O)[C@H](CCC(=O)O)NC(=O)c2cccc(-c3ccccc3)n2)CC1 | > 3.59 | > 100 |
| CCC(=O)N1CCN(C(=O)[C@H](CCC(=O)O)NC(=O)c2cccc(-c3ccccc3)n2)CC1 | > 3.59 | > 100 |
| O=C(O)CC[C@H](NC(=O)c1cccc(-c2ccccc2)n1)C(=O)N1CCN(C(=O)OCc2ccccc2)CC1 | 0.196 | > 100 |
| CC(C)(C)OC(=O)CC[C@H](NC(=O)c1cccc(-c2ccccc2)n1)C(=O)N1CCNCC1 | > 5.68 | > 100 |
| CCCNC(=O)N1CCN(C(=O)[C@H](CCC(=O)O)NC(=O)c2cccc(-c3ccccc3)n2)CC1 | 0.277 | > 100 |

| SMILES | Ki (P2Y purinoceptor 12) [µM] | IC50 [1] [µM] |
| --- | --- | --- |
| CCOC(=O)N1CCN(C(=O)[C@H](CCC(=O)O)NC(=O)c2cccc(-c3ccccc3)c2)CC1 | 3.64 | > 100 |
| CCOC(=O)N1CCN(C(=O)[C@H](CCC(=O)O)NC(=O)c2cc(N(C)C)cc(-c3ccccc3)n2)CC1 | 0.045 | > 100 |
| CC(C)CN1CCN(C(=O)[C@H](CCC(=O)O)NC(=O)c2cccc(-c3ccccc3)n2)CC1 | > 3.8 | > 100 |
| O=C(O)CC[C@H](NC(=O)c1cccc(-c2ccccc2)n1)C(=O)N1CCN(C(=O)OCC(F)(F)F)CC1 | 0.094 | > 100 |
| CCCCCCCCOC(=O)N1CCN(C(=O)[C@H](CCC(=O)O)NC(=O)c2cccc(-c3ccccc3)n2)CC1 |  | > 100 |
| CCCCCOC(=O)N1CCN(C(=O)[C@H](CCC(=O)O)NC(=O)c2cc(NC(C)=O)cc(-c3ccccc3)n2)CC1 | 0.0062 | > 10 |
| O=C(O)CC[C@H](NC(=O)c1cccc(-c2ccccc2)n1)C(=O)N1CCN(S(=O)(=O)c2ccccc2)CC1 | 0.842 | > 100 |
| CCCOC(=O)N1CCN(C(=O)[C@H](CCC(=O)O)NC(=O)c2cccc(-c3ccccc3)n2)CC1 |  | 62 |
| Cc1cccc(N2CCN(C(=O)[C@H](CCC(=O)O)NC(=O)c3cc(-c4ccccc4)cc(-c4ccccc4)c3)CC2)c1 | 1.43 | > 100 |
| CCCCCOC(=O)N1CCN(C(=O)[C@H](CCC(=O)O)NC(=O)c2cc(NC(=O)CN3CCOCC3)cc(-c3ccccc3)n2)CC1 | 0.003 | > 10 |
| COC(=O)N1CCN(C(=O)[C@H](CCC(=O)O)NC(=O)c2cccc(-c3ccccc3)n2)CC1 |  | > 100 |
| CCOC(=O)N1CCN(C(=O)CNC(=O)c2cc(-c3ccccc3)cc(-c3ccccc3)n2)CC1 | 0.733 | > 50 |
| CCOC(=O)N1CCN(C(=O)[C@H](CCC(=O)O)NC(=O)c2cc(-c3ccccc3)cc(-c3ccccc3)c2)CC1 | 0.373 | > 100 |
| CCOC(=O)N1CCN(C(=O)[C@H](CCC(=O)O)NC(=O)c2cc(-c3ccccc3)cc(-c3ccccc3)n2)CC1 | 0.015 | 76 |
| CCCCCNC(=O)N1CCN(C(=O)[C@H](CCC(=O)O)NC(=O)c2cccc(-c3ccccc3)n2)CC1 | 0.055 | > 100 |
| CCCCCCN1CCN(C(=O)[C@H](CCC(=O)O)NC(=O)c2cccc(-c3ccccc3)n2)CC1 | > 2.71 | > 100 |
| CCCCCS(=O)(=O)N1CCN(C(=O)[C@H](CCC(=O)O)NC(=O)c2cccc(-c3ccccc3)n2)CC1 | > 3.59 | > 100 |
| CCCCCOC(=O)N1CCN(C(=O)[C@H](CCC(=O)O)NC(=O)c2cc(NC(=O)COC)cc(-c3ccccc3)n2)CC1 | 0.025 | > 10 |
| CC(=O)N1CCN(C(=O)[C@H](CCC(=O)O)NC(=O)c2cccc(-c3ccccc3)n2)CC1 | > 3.59 | > 100 |
| O=C(O)CC[C@H](NC(=O)c1cccc(-c2ccccc2)n1)C(=O)N1CCN(C(=O)OC2CCCCC2)CC1 | 0.044 | > 100 |
| O=C(O)CC[C@H](NC(=O)c1cccc(-c2ccccc2)n1)C(=O)N1CCN(C(=O)OCCC2CC2)CC1 | 0.015 | > 100 |
| CCCCCCCOC(=O)N1CCN(C(=O)[C@H](CCC(=O)O)NC(=O)c2cccc(-c3ccccc3)n2)CC1 |  | 56 |

| SMILES | Ki (P2Y purinoceptor 12) [µM] | IC50 [1] [µM] |
| --- | --- | --- |
| CCCCNC(=O)N1CCN(C(=O)[C@H](CCC(=O)O)NC(=O)c2cccc(-c3ccccc3)n2)CC1 | 0.613 | > 100 |
| CC(C)CCOC(=O)N1CCN(C(=O)[C@H](CCC(=O)O)NC(=O)c2cccc(-c3ccccc3)n2)CC1 | 0.033 | 88 |
| O=C(O)CC[C@H](NC(=O)c1cccc(-c2ccccc2)n1)C(=O)N1CCN(C(=O)OC2CCCC2)CC1 | 0.047 | > 100 |
| CCCN1CCN(C(=O)[C@H](CCC(=O)O)NC(=O)c2cccc(-c3ccccc3)n2)CC1 | > 3.8 | > 100 |
| CCCCCOC(=O)N1CCN(C(=O)[C@H](CCC(=O)O)NC(=O)c2cc(N(C)CCOC)cc(-c3ccccc3)n2)CC1 | 0.0021 | > 100 |
| CCCCCOC(=O)N1CCN(C(=O)[C@H](CCC(=O)O)NC(=O)c2cc(NC(=O)NC(C)C)cc(-c3ccccc3)n2)CC1 | 0.0027 | > 10 |
| Cc1cccc(N2CCN(C(=O)[C@H](CCC(=O)O)NC(=O)c3cc(-c4ccccc4)cc(-c4ccccc4)n3)CC2)c1 | 0.15 | > 100 |
| CCCCCCOC(=O)N1CCN(C(=O)[C@H](CCC(=O)O)NC(=O)c2cccc(-c3ccccc3)n2)CC1 |  | 19 |
| O=C(O)CC[C@H](NC(=O)c1cccc(-c2ccccc2)n1)C(=O)N1CCN(C(=O)Nc2ccccc2)CC1 | 0.842 | > 100 |
| CCCCOC(=O)N1CCN(C(=O)[C@H](CCC(=O)O)NC(=O)c2cc(N(C)CCOC)cc(-c3ccccc3)n2)CC1 | 0.004 | > 100 |
| O=C(O)CC[C@H](NC(=O)c1cccc(-c2ccccc2)n1)C(=O)N1CCN(C(=O)OCCCC(F)(F)F)CC1 | 0.018 | 70 |
| CCCNC(=S)N1CCN(C(=O)[C@H](CCC(=O)O)NC(=O)c2cccc(-c3ccccc3)n2)CC1 | 0.042 | 81 |
| CCOC(=O)N1CCN(C(=O)[C@H](CCC(=O)O)NC(=O)c2cc(-c3ccccc3)ccn2)CC1 | > 5.7 | > 100 |
| CC(C)(C)CCOC(=O)N1CCN(C(=O)[C@H](CCC(=O)O)NC(=O)c2cccc(-c3ccccc3)n2)CC1 | 0.042 | > 100 |
| CCNC(=S)N1CCN(C(=O)[C@H](CCC(=O)O)NC(=O)c2cccc(-c3ccccc3)n2)CC1 | 0.009 | 39 |
| C#CCCOC(=O)N1CCN(C(=O)[C@H](CCC(=O)O)NC(=O)c2cccc(-c3ccccc3)n2)CC1 | 0.079 | > 100 |
| CCCC(=O)N1CCN(C(=O)[C@H](CCC(=O)O)NC(=O)c2cccc(-c3ccccc3)n2)CC1 | 3.1 | > 100 |
| Cc1cccc(N2CCN(C(=O)[C@H](CCC(=O)O)NC(=O)c3cc(-c4ccccc4)ccn3)CC2)c1 | > 5.7 | > 100 |
| CCCCOC(=O)N1CCN(C(=O)[C@H](CCC(=O)O)NC(=O)c2cccc(-c3ccccc3)n2)CC1 |  | 28 |
| CCCCCOC(=O)N1CCN(C(=O)[C@H](CCC(=O)O)NC(=O)c2cccc(-c3ccccc3)n2)CC1 |  | 15 |
| Cc1cccc(N2CCN(C(=O)[C@H](CCC(=O)O)NC(=O)c3cccc(-c4ccccc4)n3)CC2)c1 |  | > 100 |
